Source: ChEMBL document CHEMBL1149278, “Synthesis and structure-activity relationship studies for hydantoins and analogues as voltage-gated sodium channel ligands” (J Med Chem, 2004)

Test: Displacement of [3H]BTX-B from voltage gated sodium channel in rat cerebral cortex synaptoneurosomes
Type: tissue-based
How it was run: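 Rat cerebral cortex synaptoneurosomes (~1 mg protein), stored frozen at –70 °C, thawed and resuspended in HEPES incubation buffer. […] Filtration assay; nonspecific binding defined with 300 μM veratridine. Triplicates, DPH control run alongside. IC50 by Probit analysis, using only points with 10–90% inhibition.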

SMILES	IC50 [µM]
CCOC(=O)C(O)(CC)c1ccccc1 (stereo not given)	> 200
CCC1(c2ccccc2)NC(=O)N(S(C)(=O)=O)C1=O (stereo not given)	> 500
CCCCCCCC(N)(C(=O)O)c1ccccc1 (stereo not given)	300
CCCCCC(O)(C(N)=O)c1ccccc1 (stereo not given)	178
CCCCCCCCCC(N)(C(=O)O)c1ccccc1 (stereo not given)	274
O=C1NC(c2ccccc2)(c2ccccc2)C(=O)N1CN1CCN(C(c2ccccc2)c2ccccc2)CC1	4.5
CCCC1(c2ccccc2)OC(=O)NC1=O (stereo not given)	448
CCCCCC1(c2ccccc2)NC(=O)N(S(C)(=O)=O)C1=O (stereo not given)	112
CC(O)(C(=O)N1CCN(C(c2ccccc2)c2ccccc2)CC1)c1ccccc1 (stereo not given)	6.3
CCCCCCCC(O)(C(=O)OCC)c1ccccc1 (stereo not given)	36
CCCCCC(O)(C(=O)NCCc1ccccc1)c1ccccc1 (stereo not given)	5
CCCCCC(O)(C(=O)NCCCc1ccccc1)c1ccccc1 (stereo not given)	2.5
CCC(N)(C(=O)O)c1ccccc1 (stereo not given)	> 500
CCCC(O)(C(=O)O)c1ccccc1 (stereo not given)	> 500
CCCCCC1(c2ccccc2)NC(=O)N(Cc2ccccc2)C1=O (stereo not given)	6.9
CCC(O)(C(=O)NCCC(c1ccccc1)c1ccccc1)c1ccccc1 (stereo not given)	35
CCCCCC1(c2ccccc2)OC(=O)NC1=O (stereo not given)	112
CCCCCCCCCC1(c2ccccc2)OC(=O)NC1=O (stereo not given)	11
CCCCC1(c2ccccc2)NC(=O)NC1=O (stereo not given)	103
CCCC1(c2ccccc2)NC(=O)N(S(C)(=O)=O)C1=O (stereo not given)	500
CCCCCCCC1(c2ccccc2)NC(=O)NC1=O (stereo not given)	5

Second part, the compound after the results:

IC50 [µM]	SMILES
> 200	CCC1(c2ccccc2)NC(=O)NC1=O (stereo not given)
4.3	CCC(OCCCc1ccccc1)(C(=O)NCCCc1ccccc1)c1ccccc1 (stereo not given)
6.5	CCCCCCCCCC(O)(C(N)=O)c1ccccc1 (stereo not given)
84	CCCCCCCCCC(O)(C(=O)O)c1ccccc1 (stereo not given)
51	CCC1(c2ccccc2)NC(=O)N(S(=O)(=O)c2ccc(C)cc2)C1=O (stereo not given)
> 500	CCCCCCCC(O)(C(=O)O)c1ccccc1 (stereo not given)
> 500	CCC(O)(C(N)=O)c1ccccc1 (stereo not given)
1.1	CCC1(c2ccccc2)NC(=O)N(CCN2CCN(C(c3ccccc3)c3ccccc3)CC2)C1=O (stereo not given)
0.22	O=C1NC(c2ccccc2)(c2ccccc2)C(=O)N1CCN1CCN(C(c2ccccc2)c2ccccc2)CC1
> 500	CCC(O)(C(=O)O)c1ccccc1 (stereo not given)
2.2	CCCCCCCC1(c2ccccc2)NC(=O)N(CN2CCN(C(c3ccccc3)c3ccccc3)CC2)C1=O (stereo not given)
> 500	CCCCCC(N)(C(=O)O)c1ccccc1 (stereo not given)
> 500	CCCCCC(O)(C(=O)O)c1ccccc1 (stereo not given)
9	CCCCCCCC(O)(C(N)=O)c1ccccc1 (stereo not given)
39	CCCCCC1(c2ccccc2)NC(=O)NC1=O (stereo not given)
162	CCCC1(c2ccccc2)NC(=O)NC1=O (stereo not given)
1.3	CCCCCC1(c2ccccc2)NC(=O)N(CN2CCN(C(c3ccccc3)c3ccccc3)CC2)C1=O (stereo not given)
5.1	CCCCCCCCCC1(c2ccccc2)NC(=O)N(Cc2ccccc2)C1=O (stereo not given)
3.3	CCC1(c2ccccc2)NC(=O)N(CN2CCN(C(c3ccccc3)c3ccccc3)CC2)C1=O (stereo not given)
30	CCCCCCCC1(c2ccccc2)OC(=O)NC1=O (stereo not given)
13	CCCCCCCC1(c2ccccc2)NC(=O)N(S(C)(=O)=O)C1=O (stereo not given)
30	CCC(O)(C(=O)NCCc1ccccc1)c1ccccc1 (stereo not given)
8.2	CCC(O)(C(=O)NCCCc1ccccc1)c1ccccc1 (stereo not given)
11	CCCCCCCCCC1(c2ccccc2)NC(=O)N(S(C)(=O)=O)C1=O (stereo not given)
5	CCCCCCCCCC1(c2ccccc2)NC(=O)NC1=O (stereo not given)
4.8	CCCCCC(O)(C(=O)N1CCN(C(c2ccccc2)c2ccccc2)CC1)c1ccccc1 (stereo not given)
500	CCCC(O)(C(N)=O)c1ccccc1 (stereo not given)
5.3	CCCCCC(O)(C(=O)NCCC(c1ccccc1)c1ccccc1)c1ccccc1 (stereo not given)
> 500	CC(O)(C(N)=O)c1ccccc1 (stereo not given) [ATROLACTAMIDE]
